Experimental data taken from ChEMBL document CHEMBL1208685, “Synthesis, antiproliferative activity and inhibition of tubulin polymerization by anthracenone-based oxime derivatives” (Eur J Med Chem, 2010).
pIC50: −log10 of the molar value.

Key:
K562 = assay: Cell growth inhibition of human K562 cells after 48 hrs; format: functional, cell-based; details: K562, 48 h
Method in brief: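 K562 human chronic myelogenous leukemia cells cultured in Quantum 263 medium with streptomycin and penicillin G at 37 °C, 5% CO2. Seeded at 2 × 10⁵ cells/mL, exposed 48 h to compounds in DMSO/methanol 1:1 (vehicle 0.5%). Cells counted in Neubauer chamber and expressed as % of untreated control. Triplicate wells, three experiments. IC50 by nonlinear regression.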

Tubulin (Sus scrofa) = assay: Inhibition of tubulin polymerization using porcine brain microtubule protein

Row | Structure (SMILES) | pIC50 (K562) | pIC50 (Tubulin (Sus scrofa))
1 | COc1ccc(C(=O)ON=C2c3cccc(Cl)c3C(=O)c3c(Cl)cccc32)cc1 | < 4.92 | 
2 | COc1ccc(CON=C2c3cccc(Cl)c3C(=O)c3c(Cl)cccc32)cc1 | < 4.92 | 
3 | COc1cc(CO/N=C2\c3cccc(Cl)c3C(=O)c3cccc(Cl)c32)cc(OC)c1OC | < 4.85 | 
4 | COc1ccc(S(=O)(=O)O/N=C2\c3cccc(Cl)c3C(=O)c3cccc(Cl)c32)cc1 | < 4.92 | 
5 | O=C1c2c(Cl)cccc2C(=NO)c2cccc(Cl)c21 | < 5.05 | 
6 | COc1cc(C(=O)O/N=C2\c3cccc(Cl)c3C(=O)c3cccc(Cl)c32)cc(OC)c1OC | < 4.85 | 
7 | O=C1c2ccccc2C(=NOCc2ccc(Cl)cc2)c2ccccc21 | 5.00 | 
8 | COc1cc(C(=O)ON=C2c3ccccc3C(=O)c3ccccc32)cc(OC)c1OC | < 4.92 | 
9 | O=C1c2ccccc2C(=NOCc2ccccc2)c2ccccc21 | 5.15 | 
10 | COc1ccc(C(=O)O/N=C2\c3cccc(Cl)c3C(=O)c3cccc(Cl)c32)cc1 | 4.92 | < 5.00
11 | COc1cc(CON=C2c3ccccc3C(=O)c3ccccc32)cc(OC)c1OC | < 4.92 | 
12 | COc1ccc(CO/N=C2\c3cccc(Cl)c3C(=O)c3cccc(Cl)c32)cc1 | < 4.92 | < 5.00
13 | O=C1c2ccccc2C(=NOCc2ccc([N+](=O)[O-])cc2)c2ccccc21 | < 4.96 | 

These reach a higher pIC50 (K562). Values come first.

Row | pIC50 (K562) | pIC50 (Tubulin (Sus scrofa)) | Structure (SMILES)
14 | 6.05 |  | COc1cccc2c1C(=O)c1c(OC)cccc1C2=NO
15 | 5.80 |  | O=C1c2cccc(Cl)c2/C(=N\O)c2cccc(Cl)c21
16 | 5.52 |  | O=C1c2ccccc2C(=NO)c2ccccc21
17 | 5.52 |  | COc1cc(C(=O)ON=C2c3ccccc3C(=O)c3ccccc32)ccc1O
18 | 5.47 | < 5.00 | COc1ccc(CON=C2c3cccc(OC)c3C(=O)c3c(OC)cccc32)cc1
19 | 6.43 | 5.98 | COc1ccc(CON=C2c3ccccc3C(=O)c3ccccc32)cc1
20 | 5.62 | < 5.00 | COc1ccc(CON=C2c3cccc(OC)c3C(=O)c3c(OC)cccc32)cc1O
21 | 5.80 |  | O=C1c2cccc(Cl)c2/C(=N/O)c2cccc(Cl)c21
22 | 5.52 | < 5.00 | COc1ccc(S(=O)(=O)ON=C2c3ccccc3C(=O)c3ccccc32)cc1
23 | 5.70 |  | COc1ccc(C(=O)ON=C2c3ccccc3C(=O)c3ccccc32)cc1O
24 | 5.52 | < 5.00 | COc1ccc(C(=O)ON=C2c3ccccc3C(=O)c3ccccc32)cc1
25 | 6.96 | 5.84 | COc1ccc(CON=C2c3ccccc3C(=O)c3ccccc32)cc1O
